# Screening results as filed in PubChem BioAssay.
# AI-2 QS mod = Vibrio harveyi AI-2 quorum sensing modulation | Vibrio harveyi JMH597 AI-2 luminescence/OD600 ratio, 9 h; stronger effect = lower value; strain lacks LuxN and CqsS sensors; 0 = neutral-control median | activity change, % at 7.5 µM | actives 0.4% (n = 300,000) | AID 2094; in the data active means activity change below about -75%, passing the limit was not always enough;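 further: luminescence divided by OD600 gain over 9 h not by final OD600 alone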
# Mot1-301 SUMO = SUMOylation pathway inhibition by Mot1-301 growth rescue; S. cerevisiae Mot1-301 growth rescue, ATP luminescence, 38.5C; percent above DMSO median, 100 means doubled; growth rescue, % at 18.8 µM; actives 1% (n = 320,000);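 active means every valid replicate shows activation above 250% relative to neutral control wells; inactive means the rest, any valid replicate at or below 250%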;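 further: OY570 slx delta 5 strain wells were the positive control but not used for scaling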
# KCNQ1 block = inhibitors of human KCNQ1 potassium channel | P51787 | CHO-K1 KCNQ1, FluxOR thallium flux fluorescence; stronger effect = higher value | B-score at 10 µM | actives 1.3% (n = 310,000) | AID 2642;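 active means compounds whose thallium flux B-score, printed positive for inhibition, exceeds three library SD while starting fluorescence stays within three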;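 further: channel opened by potassium depolarization with thallium stimulus after 20 min compound exposure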
# KCC2 mod = KCC2 (human) Cl- transport modulation | Q9H2X9 | KCC2 cells, thallium flux FluoZin-2 fluorescence | B-score of Tl+ flux slope (higher = more flux/activation; lower = inhibition) at 10 µM | actives 2.2% (n = 190,000) | AID 1456;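 active means thallium flux slope and its plate-corrected score both differing from the plate sample mean at a set confidence after two filtering rounds, in either direction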;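 further: slope of fluorescence scaled to starting intensity during 10 to 20 s after thallium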
# hERG protect = shields human hERG channel from block by proarrhythmic agents; actives 0.51% (n = 310,000); Q12809; activation (rescue from dofetilide block), less the hit threshold, % at 10 µM; CHO-hERG, FluxOR thallium flux, dofetilide IC70 present;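 active means activation above the mean of controls blocked by dofetilide plus 5 SD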;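 further: thallium influx through hERG after potassium depolarization seen as dye fluorescence rise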
# KCNQ1 act = human KCNQ1 channel potentiation or activation | P51787 | CHO-K1 KCNQ1, thallium flux FluxOR fluorescence; stronger effect = higher value | B-score at 10 µM | actives 0.35% (n = 310,000) | AID 2648;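 active means fluorescence ratio B-score, a plate-corrected score, at least three library SD, with initial intensity B-score within 5 SD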
#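 Material: CHO-K1 cells stably expressing KCNQ1. Medium: assay buffer for compound exposure, DMSO matched across wells. Reagent: K+/Tl+ depolarizing stimulus. Compound dosing: single-concentration screen. Times: 37 °C overnight plating, 90-min dark dye load, 20-min compound pretreatment. Technique: FluxOR Tl+ flux fluorescence.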
# The depositor's hits bear a star; i = inactive; ? = inconclusive; . = not tested or not shown. The list is not random: actives were taken first. Their share in the collection is about 4.2%.
SMILES,AI-2 QS mod,Mot1-301 SUMO,KCNQ1 block,KCC2 mod,hERG protect,KCNQ1 act
COCCCNCCOc1ccc(C(C)(C)c2ccccc2)cc1,-2,824*,i,0.31,-10,i
CCOc1cc(NC(=S)Nc2ccccc2OC)c(OCC)cc1NC(=O)c1ccccc1C,27,-3,i,.,-14,i
CCN(CC)CCN(C(=O)Cn1nnc(-c2ccc(C)o2)n1)C(C(=O)NC(C)(C)C)c1cccs1 (configuration not stated),-3,9,i,.,0,i
COc1ccc(S(=O)(=O)Nc2ccc(O)c3ccccc23)cc1,20,-1,i,.,5.1*,i
C=CCn1c(Sc2ncc([N+](=O)[O-])s2)n[nH]c1=O,?,6,7*,-3.5,-12,i
CCCNC(=S)Nc1ccc(Oc2ccccc2)cc1,16,12,i,-1.9,-17,i
Nc1nc(SCC(=O)Nc2ccc(S(N)(=O)=O)cc2)n[nH]1,22,7,i,2.2,-13,i
Oc1c(C(c2ccccc2)N2CCCCC2)sc2ncnn12 (configuration not stated),10,462*,i,0.1,-6,i
O=C(c1ccc([N+](=O)[O-])cc1)N1CCN(c2cccc3[nH]ccc23)CC1,8,-13,i,0.4,-1,i
Cc1ccc(-c2cc(C(=O)OCC(=O)N(C)c3c(N)n(Cc4ccccc4)c(=O)[nH]c3=O)c3ccccc3n2)o1,23,5,i,.,-15,i
O=C(NC(Cc1ccccc1)C(=O)O)/C(=C/c1ccco1)NC(=O)c1cccc([N+](=O)[O-])c1 (configuration not stated),27,-8,i,1.4,53*,i
CCCc1cc(-c2n[nH]c(=S)n2CC(C)C)cs1,24,-15,i,16*,3,i
CCOc1ccc(NS(=O)(=O)c2cc3c4c(c2)C(C)C(=O)N4CCC3)cc1 (configuration not stated),44,150,i,.,-7,i
CN(C)c1ccc(/C=N/NC(=O)CN(c2cccc(Cl)c2)S(C)(=O)=O)cc1Br,20,-10,i,0.2,-6,i
CC1(C)SCC(C(=O)O)N1C=O (configuration not stated),3,10,i,-0.41,-8,i
COC(=O)c1nn(C23CC4CC(CC(C4)C2)C3)c2c1C(=O)N(c1ccc(Br)cc1)C2=O,29,0,6*,0.73,-10,i
FC(F)(F)c1cc(-c2cccs2)nc2nc(N3CCOCC3)sc12,20,-11,i,-0.77,-14,i
Cc1nnsc1Sc1ccccc1C(=O)O,13,376*,i,0.65,-5,i
CCC(C)NC(=O)c1cc(Cl)c(NC(=O)C2=C(C)OCCS2)cc1OC (configuration not stated),15,159,i,.,-4,44*
COC(=O)CC1C(=O)NCCN1C(=O)c1cc(OC)c(OC)cc1OC (configuration not stated),3,4,i,.,-3,i
O=C(Nc1ccc(NC(=S)NC(=O)c2ccco2)cc1)c1ccccc1,37,-2,i,.,-3,i
COc1ccc(C[C@H]2CN3C(=NC[C@H]3Cc3ccccc3)N2CCNC(=O)c2ccc(C)c(Br)c2)cc1,38,-3,7*,0.42,-27,i
CC(=O)c1cccc(NC(=S)Nc2cccc3ccccc23)c1,7,-7,i,.,-3,i
Cc1cccc(S(=O)(=O)Nc2cccc3c2C(=O)c2ccccc2-3)c1,-1,-14,i,.,-10,9*
OCCN1CCN(Cc2cc(Cl)c3cccnc3c2O)CC1,-13,-5,i,0.21,-10,i
C/C(=N\NC(=S)Nc1cccc(C)c1)c1ccccc1,-19,0,i,7.4*,-4,i
